Test results published in ChEMBL document CHEMBL1129648, “Synthesis and selective coronary vasodilatory activity of 3,4-dihydro-2,2-bis(methoxymethyl)-2H-1-benzopyran-3-ol derivatives: novel potassium channel openers” (J Med Chem, 1996).

Test system: not listed separately
Test: Ratio of vasorelaxant effect on KCl-Induced contraction of rat aorta to that of porcine coronary artery
Type: functional

For `O=C(NCCO[N+](=O)[O-])c1cccnc1` [NICORANDIL], which Ratio is on record?
The Ratio was 4.06.

Which Ratio does the source give for `COCC1(COC)Oc2ccc(C#N)cc2[C@@H](Nc2ccc(=O)n(C)n2)[C@@H]1O` here?
The Ratio was 2.73.

Species on record: Rattus norvegicus
Test: Vasorelaxant effect on KCl-Induced contraction of rat aorta
Type: functional
How it was run: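 Isolated strips in Krebs-Henseleit solution, 37 °C, gassed with 95% O2/5% CO2, under 1 g resting load; isometric tension recorded. Strips contracted with 30 or 40 mM KCl. Cumulative concentration-relaxation curves; mean IC50 taken as concentration giving 50% relaxation of the KCl-induced contraction.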

Which IC50 does the source give for `COC(=O)C1=C(C)NC(C)=C(C(=O)OC)C1c1ccccc1[N+](=O)[O-]` [NIFEDIPINE] here?
Its IC50 is 3.6 nM.

For `CC1(C)Oc2ccc(C#N)cc2[C@@H](N2CCCC2=O)[C@@H]1O` [LEVCROMAKALIM], which IC50 is on record?
The IC50 was 290 nM.

For `O=C(NCCO[N+](=O)[O-])c1cccnc1` [NICORANDIL], which IC50 is on record?
The IC50 was 13000 nM.

With `COCC1(COC)Oc2ccc(C#N)cc2[C@@H](Nc2ccc(=O)n(C)n2)[C@@H]1O` as the compound, how does the IC50 read?
Its IC50 is 300 nM.

Test system: Canis familiaris
Test: Dose causing a 50% increase of coronary blood flow in anesthetized dogs relative to the flow increase caused by injection of 1 microg of nifedipine (100%) after intracoronary administration.
Type: functional, Canis lupus familiaris, Coronary artery
How it was run: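 Anesthetized dogs; compound dissolved in 30% DMF, diluted with saline, injected into the coronary artery. Perfusion pressure and systemic blood pressure measured by pressure transducers.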

With `COCC1(COC)Oc2ccc(C#N)cc2[C@@H](Nc2ccc(=O)n(CCC(=O)OC)n2)[C@@H]1O` as the compound, how does the ED50 read?
The ED50 was 2.3 µg.

With `COCC1(COC)Oc2ccc(C#N)cc2[C@@H](NC(=O)Nc2ccccc2)[C@@H]1O` as the compound, how does the ED50 read?
Its ED50 is >30 µg.

With `COCC1(COC)Oc2ccc(C#N)cc2[C@@H](Nc2ccc(=O)n(CC3CC3)n2)[C@@H]1O` as the compound, how does the ED50 read?
The ED50 was 1.5 µg.

For `COCC1(COC)Oc2ccc(C#N)cc2[C@@H](N=C(C)NC#N)[C@@H]1O`, which ED50 is on record?
Its ED50 is 6 µg.

Which ED50 does the source give for `COCC1(COC)Oc2ccc(C#N)cc2[C@@H](Nc2ccc(=O)n(C(C)C)n2)[C@@H]1O` here?
The ED50 was 1.3 µg.

For `COCC1(COC)Oc2ccc(C#N)cc2[C@@H](Nc2ccc(=O)n(CC(F)(F)F)n2)[C@@H]1O`, which ED50 is on record?
Its ED50 is 6.4 µg.

With `CCOCC1(COCC)Oc2ccc(C#N)cc2[C@@H](N=C(NC#N)c2cccnc2)[C@@H]1O` as the compound, how does the ED50 read?
The ED50 was >30 µg.

For `COCC1(C)Oc2ccc(C#N)cc2[C@@H](N=C(NC#N)c2cccnc2)[C@@H]1O` (stereo partly drawn), which ED50 is on record?
The ED50 was 17 µg.

Which ED50 does the source give for `COCC1(COC)Oc2ccc(C#N)cc2[C@@H](Nc2ccc(=O)n(CCF)n2)[C@@H]1O` here?
The ED50 was 1.8 µg.

For `COCC1(COC)Oc2ccc(C#N)cc2[C@@H](Nc2ccc(=O)n(CC#N)n2)[C@@H]1O`, which ED50 is on record?
Its ED50 is 5 µg.

For `COCC1(COC)Oc2ccc(C#N)cc2[C@@H](Nc2ccc(=O)n(-c3ccc([N+](=O)[O-])cc3)n2)[C@@H]1O`, which ED50 is on record?
Its ED50 is >30 µg.

Which ED50 does the source give for `COCC1(COC)Oc2ccc(C#N)cc2[C@@H](Oc2ccc(=O)n(C)n2)[C@@H]1O` here?
Its ED50 is 6.4 µg.

With `COCC1(COC)Oc2ccc(C#N)cc2[C@@H](N=C(NC#N)c2ccccc2)[C@@H]1O` as the compound, how does the ED50 read?
Its ED50 is 5.4 µg.

With `COCC1(COC)Oc2ccc(C#N)cc2[C@@H](N=C(NC#N)Nc2ccccc2)[C@@H]1O` as the compound, how does the ED50 read?
The ED50 was >30 µg.

For `COCC1(COC)Oc2ccc(C#N)cc2[C@@H](NC(=O)c2cccnc2)[C@@H]1O`, which ED50 is on record?
Its ED50 is 14 µg.

For `COCC1(COC)Oc2ccc(C#N)cc2[C@@H](Nc2ccc(=O)n(Cc3ccccc3)n2)[C@@H]1O`, which ED50 is on record?
The ED50 was 28 µg.

Which ED50 does the source give for `COCC1(COC)Oc2ccc(C#N)cc2[C@@H](Nc2ccc(=O)n(CC[N+](=O)[O-])n2)[C@@H]1O` here?
The ED50 was 1.6 µg.

Which ED50 does the source give for `COCC1(COC)Oc2ccc(C#N)cc2[C@@H](N=C(NC#N)c2cccnc2)[C@@H]1O` here?
Its ED50 is 14 µg.

Which ED50 does the source give for `COCCn1nc(N[C@@H]2c3cc(C#N)ccc3OC(COC)(COC)[C@H]2O)ccc1=O` here?
The ED50 was 4.1 µg.

Which ED50 does the source give for `CC1(COc2ccccc2)Oc2ccc(C#N)cc2[C@@H](N=C(NC#N)c2cccnc2)[C@@H]1O` (stereo partly drawn) here?
Its ED50 is >30 µg.

For `COCC1(COC)Oc2ccc(Br)cc2[C@@H](N=C(NC#N)c2cccnc2)[C@@H]1O`, which ED50 is on record?
Its ED50 is 20 µg.

With `CCCn1nc(N[C@@H]2c3cc(C#N)ccc3OC(COC)(COC)[C@H]2O)ccc1=O` as the compound, how does the ED50 read?
The ED50 was 1.5 µg.

With `CCn1nc(N[C@@H]2c3cc(C#N)ccc3OC(COC)(COC)[C@H]2O)ccc1=O` as the compound, how does the ED50 read?
The ED50 was 0.57 µg.

With `N#CNC(=N[C@@H]1c2cc(C#N)ccc2OC2(COCOC2)[C@H]1O)c1cccnc1` as the compound, how does the ED50 read?
The ED50 was >30 µg.

For `COCC1(COC)Oc2ccc(C#N)cc2[C@@H](Nc2ccc(=O)n(CCSC)n2)[C@@H]1O`, which ED50 is on record?
Its ED50 is 3.3 µg.

For `COCC1(COC)Oc2ccc(C#N)cc2[C@@H](Nc2ccc(=O)n(CC(=O)OC)n2)[C@@H]1O`, which ED50 is on record?
Its ED50 is 17 µg.

Which ED50 does the source give for `CCCC1(C)Oc2ccc(C#N)cc2[C@@H](N=C(NC#N)c2cccnc2)[C@@H]1O` (stereo partly drawn) here?
Its ED50 is 20 µg.

With `COCC1(COC)Oc2ccc([N+](=O)[O-])cc2[C@@H](Nc2ccc(=O)n(C)n2)[C@@H]1O` as the compound, how does the ED50 read?
Its ED50 is 1.1 µg.

With `COCC1(COC)Oc2ccc(C#N)cc2[C@@H](Nc2ccc(O)nn2)[C@@H]1O` as the compound, how does the ED50 read?
The ED50 was 6.2 µg.

Which ED50 does the source give for `COCC1(COC)Oc2ccc(C#N)cc2[C@@H](Nc2ccc(=S)n(C)n2)[C@@H]1O` here?
Its ED50 is 24 µg.

With `C=CCn1nc(N[C@@H]2c3cc(C#N)ccc3OC(COC)(COC)[C@H]2O)ccc1=O` as the compound, how does the ED50 read?
The ED50 was 1.2 µg.

With `CC1(C)Oc2ccc(C#N)cc2[C@@H](N=C(NC#N)c2cccnc2)[C@@H]1O` as the compound, how does the ED50 read?
Its ED50 is 1.3 µg.

With `COCC1(COC)Oc2ccc([N+](=O)[O-])cc2[C@@H](N=C(NC#N)c2cccnc2)[C@@H]1O` as the compound, how does the ED50 read?
Its ED50 is 4.4 µg.

Which ED50 does the source give for `COCC1(COC)Oc2ccc(Br)cc2[C@@H](Nc2ccc(=O)n(C)n2)[C@@H]1O` here?
Its ED50 is 2.3 µg.

Which ED50 does the source give for `COCC1(COC)Oc2ccc(C#N)cc2[C@@H](Nc2ccc(=O)n(C)n2)[C@@H]1O` here?
The ED50 was 0.58 µg.

Which ED50 does the source give for `COCC1(COC)Oc2ccc(C#N)cc2[C@@H](Nc2ccc(=O)n(CC(=O)O)n2)[C@@H]1O` here?
The ED50 was >30 µg.

For `CCCCCCCn1nc(N[C@@H]2c3cc(C#N)ccc3OC(COC)(COC)[C@H]2O)ccc1=O`, which ED50 is on record?
Its ED50 is 13 µg.

Test system: not listed separately
Test: Vasorelaxant effect on KCl-Induced contraction of porcine coronary artery vs rat aorta
Type: functional
How it was run: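 Isolated porcine coronary artery and rat aortic strips in organ bath, Krebs-Henseleit solution, 37 °C, gassed 95% O2/5% CO2; isometric tension under 1 g resting load. Strips contracted with 30 or 40 mM KCl. Mean IC50 (50% relaxation of KCl-induced contraction) from concentration-relaxation curves in each tissue.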

For `COC(=O)C1=C(C)NC(C)=C(C(=O)OC)C1c1ccccc1[N+](=O)[O-]` [NIFEDIPINE], which Ratio is on record?
The Ratio was 1.

Which Ratio does the source give for `CC1(C)Oc2ccc(C#N)cc2[C@@H](N2CCCC2=O)[C@@H]1O` [LEVCROMAKALIM] here?
The Ratio was 0.81.

Species on record: Sus scrofa
Test: Vasorelaxant effect on KCl-Induced contraction of porcine coronary artery
Type: functional

With `COC(=O)C1=C(C)NC(C)=C(C(=O)OC)C1c1ccccc1[N+](=O)[O-]` [NIFEDIPINE] as the compound, how does the IC50 read?
The IC50 was 3.6 nM.

With `CC1(C)Oc2ccc(C#N)cc2[C@@H](N2CCCC2=O)[C@@H]1O` [LEVCROMAKALIM] as the compound, how does the IC50 read?
Its IC50 is 360 nM.

Which IC50 does the source give for `O=C(NCCO[N+](=O)[O-])c1cccnc1` [NICORANDIL] here?
Its IC50 is 3200 nM.
